M4 ag: agonists of human muscarinic M4 receptor (CHRM4) | P08173 | CHO-K1 hM4/Gqi5, Fluo-8 calcium fluorescence; vehicle 0%, full acetylcholine response 100% | activation, % at 3 µM | 360,000 tested, 0.14% active | AID 624127;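 active means activation above the run mean over all test wells plus 3 SD, cut at about 32% in these data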;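 further: peak over basal fluorescence ratio per well then scaled between controls; 0% = DMSO wells and 100% = acetylcholine at EC100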
CHRM5 PAM: CHRM5 positive allosteric modulation. AID 624038. activation, % at 3 µM. 360,000 tested, 0.3% active. CHO-K1 hM5, Fluo-8 calcium, ACh EC20 PAM; 0% = ACh EC20, 100% = ACh EC100;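 active means activation above the run cutoff, the mean activation of all test compounds plus 3 SD, cut at about 18% in these data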
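Assay system: CHO-K1 hM5 cells. Also added: acetylcholine at EC20 concentration, added after compound. Dosing: 3 µM, single dose. Times: compound preincubation 140 s before EC20 acetylcholine addition. Signal: Fluo-8 calcium fluorescence. Measure: % activation relative to EC20 and EC100 ACh responses. Repeats: singlicate, one well per test compound.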
M4 antag: blocks acetylcholine activation of human M4 receptor; 360,000 tested, 0.73% active; CHO-hM4 cells, ACh EC80, Fluo-8 calcium fluorescence; inhibition, % at 3 µM;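 active means inhibition above its plate's cutoff, the mean inhibition of sample wells plus 3 SD, cut at about 27% in these data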;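 further: 0% = acetylcholine EC80 with DMSO and 100% = DMSO without agonist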
CHRM4 PAM: CHRM4 positive allosteric modulation; 360,000 tested, 0.4% active; activation, % at 3 µM; P08173; CHO-K1 hM4/Gqi5, Fluo-8 calcium fluorescence, ACh EC20; 0% = ACh EC20, 100% = maximal ACh;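 active means activation above its plate's cutoff, the mean activation of sample wells plus 3 SD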
M5 antag: blocks acetylcholine activation of human M5 receptor | CHO-hM5 cells, Fluo-8 calcium fluorescence, ACh EC80 | inhibition, % at 3 µM | 360,000 tested, 0.59% active;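 active means inhibition above a per-plate cutoff, the mean of that plate's test compounds plus 3 SD, cut at about 27% in these data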;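 further: 0% = acetylcholine EC80 with DMSO and 100% = DMSO without agonist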
CHRM5 agonist: CHRM5 agonism in calcium assay. CHO-K1 hM5 cells, Fluo-8 calcium fluorescence; 0% DMSO wells, 100% maximal acetylcholine response. 360,000 tested, 0.19% active. P08912. AID 624037. activation, % at 3 µM;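 active means activation above the run's mean over test compounds plus 3 SD, cut at about 23% in these data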;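 further: signal is peak over basal fluorescence ratio across the kinetic read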
* = called active by the depositor. Rows were chosen to be rich in hits. Some 1.9% of all compounds tested hit in one or more screens of this group.

SMILES	M4 ag	CHRM5 PAM	M4 antag	CHRM4 PAM	M5 antag	CHRM5 agonist
O=C(OCc1ccccc1)N(CCCCN(CCCNCc1ccccc1)C(=O)OCc1ccccc1)CCCNCc1ccccc1	26	-14	65*	-11	21	-10
O=C(CCN1C(=O)NC2(CCCC2)C1=O)Nc1ccc(-c2nc3ccccc3s2)cc1	28	-41	27*	-13	26	3
Cc1ccnc(NC(=S)N2CCN(c3cccc(C(F)(F)F)c3)CC2)c1	5	-5	-10	-7	1	-5
CCOc1ccc(S(=O)(=O)N2CCN(C(=O)Cc3n[nH]c(=O)c4ccccc34)CC2)cc1	0	-5	-19	6	-7	-8
Nn1c(SCc2cccc(F)c2)nnc1-c1cccnc1	18	-18	-1	-13	15	1
Cc1nc(-c2cccc(NC(=O)c3ccc(Br)o3)c2)cs1	5	-12	1	-1	27*	-6
CCn1c(C)nc2cc(C(=O)OC(C(F)(F)C(F)F)C(F)(F)C(F)F)ccc21	15	-15	25	-22	39*	5
COc1cc(N(Cc2ccccc2)Cc2ccccc2)c2ncn(C(C)C)c2c1	0	0	0	3	13	-2
N#CC1=C(N)Oc2cc(O)ccc2C1c1ccc(Br)s1 (stereo unspecified)	14	-21	-10	0	9	29*
O=C1Nc2ccc(Br)cc2/C1=C/C1CC=CCC1 (stereo unspecified)	0	26*	-14	14	2	3
CCN1CCN(C(CNS(=O)(=O)c2ccc(Cl)cc2)c2ccccc2)CC1 (stereo unspecified)	2	-16	4	-8	28*	-10
Nc1c(C(=O)N2CCCCC2)sc2nc3c(cc12)CCCC3	0	0	-2	-3	-3	-2
C=CCn1c2ccccc2c2nnc(SCC(N)=O)nc21	2	-1	2	2	5	-2
COc1ccc(C(=O)NNC(=O)COC(=O)c2sccc2C)cc1	0	1	7	0	-6	4
O=C(CCn1ccc2cc(S(=O)(=O)N3CCCC3)ccc21)NCCc1ccccc1	5	26*	6	-2	29*	1
O=C(CC(c1ccccc1)c1ccccc1O)NCc1ccccc1Cl (stereo unspecified)	2	-9	-21	-4	8	-5
O=C(Nc1ccncc1)C1CCN(S(=O)(=O)c2ccc(Cl)c(C(F)(F)F)c2)CC1	14	-9	-4	0	11	7
CC(C)CCNc1nc(N)c([N+](=O)[O-])c(NCCO)n1	1	19*	-12	19	-14	19
CC1(C)CSC(=NCCc2ccccc2)N1	1	0	4	-5	9	-7
N/C(=N\O)c1cccc(CS(=O)(=O)c2ccccn2)c1	1	7	-3	-11	-11	0
O=C(NNc1ccnc2cc(Cl)ccc12)C1CCCCC1	10	-24	12	-5	31*	5
CC[n+]1c(/C=C2\Sc3ccccc3N2C)ccc2cccc(C)c21	8	-14	26	-9	38*	3
c1ccc(C(Cc2nc(-c3ccncc3)no2)c2ccccc2)cc1	1	-16	18	-11	31*	0
COCCNc1nc(NCc2cccs2)nc2ccsc12	159*	-21	92*	-16	81*	96*
COc1ccc(CC(=O)OCC(=O)Nc2ncc(Cl)cc2Cl)cc1OC	2	15	27*	11	5	2
O=C(CSc1nnc(NC(=O)c2ccco2)s1)Nc1ccccc1F	2	2	-2	25*	-6	-8
CC(=O)Nc1ccc(NC(=O)C(C)OC(=O)c2cccc(S(=O)(=O)N3CCCCCC3)c2)cc1 (stereo unspecified)	1	0	-5	17	-1	0
